LYP act – LYP phosphatase activators, primary screen, biochemical, DiFMUP fluorescence, 2 µM; Tyrosine-protein phosphatase non-receptor type 22 (Homo sapiens), Q9Y2R2; activation, % at 2 µM; recombinant LYP; 0 = plate median, 100 = signal doubled; actives 0.11% (n = 96,000);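 active = activation at 2 µM above a set limit, the mean plus 5 SD, cut at about 37% in these data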
Rev-RRE block – HIV-1 Rev-RRE binding inhibitors, primary screen, biochemical, FRET, protein-RNA interaction; P05866; Rev peptide-RRE RNA binding; inhibition, % at 8 µM; actives 0.79% (n = 97,000); AID 704, 2007;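 active = inhibition above the screen-wide mean plus 3 SD, cut at about 35% in these data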
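Material: labelled RRE RNA duplex and labelled Rev peptide / Buffer or medium: HEPES pH 7.5 salt buffer with EDTA / Compound dosing: single point, 8 µM final nominal compound concentration / Benchmarks: DMSO low control, neomycin B high control / Timing: 5 min preincubation and 15 min binding, 25 °C / Technique: FRET fluorescence readout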
LYP inh 2 – PTPN22 phosphatase inhibitors, primary screen, biochemical, DiFMUP fluorescence, 2 µM; inhibition, % at 2 µM; Tyrosine-protein phosphatase non-receptor type 22 (Homo sapiens), Q9Y2R2; recombinant LYP catalytic domain; actives 0.21% (n = 96,000);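 active = inhibition at 2 µM at or above a set limit, the screen mean plus 3 SD, cut at about 24% in these data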
FAK blocker – FAK kinase inhibitors, primary screen, biochemical | inhibition, %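 (tested at 7 µM)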 | Focal adhesion kinase 1 (Homo sapiens), Q05397 | biochemical FAK kinase activity assay | actives 0.84% (n = 97,000)
Target sequence (Q05397 whole entry, looked up): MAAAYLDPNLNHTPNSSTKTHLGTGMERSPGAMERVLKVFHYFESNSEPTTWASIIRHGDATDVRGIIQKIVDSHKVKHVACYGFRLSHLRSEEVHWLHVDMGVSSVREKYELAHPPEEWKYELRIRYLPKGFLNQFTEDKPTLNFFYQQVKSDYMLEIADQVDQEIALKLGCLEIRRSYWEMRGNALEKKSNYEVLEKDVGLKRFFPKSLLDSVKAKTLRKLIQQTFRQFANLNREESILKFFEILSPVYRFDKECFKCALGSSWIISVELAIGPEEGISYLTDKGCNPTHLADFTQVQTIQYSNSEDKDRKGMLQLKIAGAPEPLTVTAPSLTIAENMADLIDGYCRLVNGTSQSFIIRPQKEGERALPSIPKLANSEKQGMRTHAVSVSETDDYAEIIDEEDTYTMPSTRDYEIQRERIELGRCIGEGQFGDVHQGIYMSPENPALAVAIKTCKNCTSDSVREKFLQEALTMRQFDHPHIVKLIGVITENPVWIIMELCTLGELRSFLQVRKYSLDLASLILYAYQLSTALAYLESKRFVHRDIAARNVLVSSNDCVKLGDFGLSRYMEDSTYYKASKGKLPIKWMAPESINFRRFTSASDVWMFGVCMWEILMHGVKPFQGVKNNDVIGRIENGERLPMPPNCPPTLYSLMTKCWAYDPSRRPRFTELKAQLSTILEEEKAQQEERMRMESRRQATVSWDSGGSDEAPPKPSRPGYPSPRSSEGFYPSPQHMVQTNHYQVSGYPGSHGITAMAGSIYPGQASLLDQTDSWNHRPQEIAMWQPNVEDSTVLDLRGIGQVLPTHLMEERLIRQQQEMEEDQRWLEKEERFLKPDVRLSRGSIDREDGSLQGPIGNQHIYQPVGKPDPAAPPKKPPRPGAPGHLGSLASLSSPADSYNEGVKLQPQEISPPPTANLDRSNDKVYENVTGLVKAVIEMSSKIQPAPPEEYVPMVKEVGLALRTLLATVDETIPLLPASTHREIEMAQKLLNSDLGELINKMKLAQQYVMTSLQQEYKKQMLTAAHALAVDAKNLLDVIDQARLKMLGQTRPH
FAK inh conf – FAK kinase inhibitors, retest, confirmation, biochemical | inhibition, % at 7 µM | actives 28% (n = 750) | AID 794, 2007 | shares compounds with FAK blocker | FAK kinase biochemical inhibition assay
Numbers stand for hits; . = inactive; / = no result shown; [ ] = remark or other dose. Sampled rows, rich in hits. Any-hit rate of the full collection: about 1.8%. Cut-off read from the data, not from the text of the source, unless noted: active = inhibition above about 19%; inactive = the rest.

SMILES	LYP act	Rev-RRE block	LYP inh 2	FAK blocker	FAK inh conf
O=C(Nc1cccc(NC(=O)c2ccc(Br)o2)n1)c1ccc(Br)o1	.	.	.	26	.
Cc1noc(C)c1S(=O)(=O)N(C)CC(=O)Nc1ccc(F)cc1	.	.	.	.	/
COc1ccc2c(c1)CCc1c(C(=O)NCCCn3ccnc3)noc1-2	.	.	.	.	/
CC1(C)C(=O)N(OCc2ccccc2)C(C)(C)C(=O)N1OCc1ccccc1	.	.	.	.	/
COc1ccc2nc(-c3ccco3)c(-c3ccco3)nc2c1	.	.	.	67	.
CCCN(CCC)C(=O)CSc1nc2n[nH]c(C)c2c(=N)n1-c1ccc(OC)cc1	.	.	.	22	.
COc1ccc(-c2ccc(SCC(=O)N3CCCC3)nn2)cc1OC	.	.	.	.	/
O=C(OCc1cccc2ccccc12)c1ccc2c(=O)[nH]c(CN3CCOCC3)nc2c1	.	.	.	.	/
CCN(CC)c1ncnc2ccc(Br)cc12	.	.	.	45	.
Cc1ccccc1C(=O)NCc1nnc(SCC(=O)N2c3ccccc3Sc3ccccc32)n1C	.	.	.	.	/
Cc1c(O)c(CN2CCCC2)cc2c1oc(=O)c1ccccc12	.	.	.	40	.
COc1ccc(C2OC(=O)CC2C(=O)NC2CCCC(C)C2C)cc1OC (centres undefined)	.	.	.	.	/
Cc1cc(=O)[nH]c2ccccc12	.	.	.	.	/
Cc1ccc(S(=O)(=O)N2CCOCC2)cc1C(=O)OCC(=O)N1c2ccccc2NC(=O)C1(C)C	.	.	.	.	/
N#Cc1c(-c2ccco2)cc(-c2cccnc2)nc1N	.	.	.	20	.
CC(C)(C)Cc1nc(-c2ccc(Cl)cc2)no1	.	.	.	.	/
Cc1ccc(Cn2c(N)c(S(=O)(=O)c3cccs3)c3nc4ccccc4nc32)cc1	.	.	.	.	/
N#C/C(=N\Nc1ccccc1Cl)C(=O)c1ccccc1	.	.	.	.	/
COc1ccc(C2OC(=O)CC2C(=O)NC2CCCCCC2)cc1OC (centres undefined)	.	.	.	21	.
O=C(OCc1ccccc1)N1CCOCCOCCN(C(=O)OCc2ccccc2)CCOCCOCC1	.	.	.	.	/
Cc1cc(C)c(NC(=O)CC(C)(C)C)c(Cl)c1	.	.	.	73	.
COc1cc(OC)c(C(=O)Nc2cccc(C(C)=O)c2)cc1OC	.	.	.	.	/
CC1C2=C(CCCC2=O)N(c2cccc3ccccc23)C2=C1C(=O)CCC2	.	.	.	.	/
O=C(Nc1cccc(Cl)c1)ON=C1c2ccccc2-c2ccccc21	.	.	.	39	.
CC(C)NS(=O)(=O)c1ccc(OCC(=O)Nc2ccc(F)cc2F)cc1	.	.	.	.	/
SMILES	LYP act	Rev-RRE block	LYP inh 2	FAK blocker	FAK inh conf
COC(=O)c1nn(-c2ccccc2)c(=O)cc1Oc1ccccc1	.	.	.	.	/
Cc1ccc(Cn2ccc(NC(=O)CCSc3nc(-c4ccco4)cc(C(F)(F)F)n3)n2)cc1	.	.	.	.	/
Cc1ccc(C(=O)N2CCN(c3ccc(Cl)cc3)CC2)cc1	.	.	.	.	/
CCc1ccccc1N(CC(=O)NCc1ccco1)C(=O)c1snc(C(N)=O)c1N	.	.	.	41	.
c1coc(-c2nc(-c3ccco3)c(-c3ccco3)nc2-c2ccco2)c1	.	.	.	99	.
O=C(Oc1ccccc1Cl)c1ccc(-n2cncn2)nc1	.	.	.	.	/
Cc1ccc2nc(/C(C#N)=C\c3ccc(N4CCCCC4)c([N+](=O)[O-])c3)[nH]c2c1	.	.	.	24	.
Cc1ccc(NC(=O)c2ccc(OC(=O)CCN3C(=O)c4ccccc4C3=O)cc2)cc1	.	.	.	20	.
Cc1n[nH]c(C)c1CCc1nc2c3ccccc3nc(SCC(=O)Nc3ccccc3F)n2n1	.	.	.	21	.
O=C(CSc1nc2ccccc2o1)Nc1ccc(N2CCOCC2)cc1	.	.	.	.	/
Cc1ccc(Cn2c(=N)c(C(=O)NCc3ccco3)cc3c(=O)n4ccccc4nc32)cc1	.	.	31	40	.
O=C(N/N=C/c1ccc(F)cc1)c1cc(-c2ccco2)nc2ccccc12	.	.	.	72	45
COc1ccc(CNC(=O)C(C)N(Cc2ccco2)C(=O)c2snc(C(N)=O)c2N)cc1 (centres undefined)	.	.	.	.	/
CCOC(=O)N1CC=C2C(C#N)=C(N)C(C#N)(C#N)[C@H](c3ccc(OC(C)C)c(OCC)c3)[C@H]2C1	.	.	.	.	/
COc1ccccc1NC(=O)c1nn(-c2ccccc2)ccc1=O	.	.	.	.	/
O=C(COc1ccccc1)Nc1cccc(-c2nc3cc4ccccc4cc3[nH]2)c1	.	.	.	.	/
COc1ccc(-c2nc3ccc(N4CCCC4)cc3c(=O)[nH]2)cc1OC	.	.	.	28	.
C=C(c1cccc2ccccc12)P(=O)(O)O	.	.	.	29	20
O=[N+]([O-])c1ccc(N/N=C\c2cccn2-c2ccccc2)nc1	.	41	.	30	.
CCN(CC)c1ccc2cc(-c3nc4ccccc4[nH]3)c(=O)oc2c1	.	135[fluorescence artefact?]	.	53	31
COc1ccc(S(=O)(=O)N(C)CC(=O)N2CCN(Cc3ccccc3)CC2)cc1C	.	.	.	.	/
C=CCN(CC=C)C(=S)Nc1ccccc1	.	.	.	.	/
N#Cc1c(-c2ccco2)cc(-c2ccccn2)nc1N	.	.	.	.	/
c1ccc(-c2nc(NCc3cccnc3)c3ccccc3n2)cc1	.	.	.	.	/
CN1CCc2c(sc3ncn4nc(-c5ccccc5O)nc4c23)C1	.	.	.	23	28
SMILES	LYP act	Rev-RRE block	LYP inh 2	FAK blocker	FAK inh conf
c1cncc(-c2nc(NCc3ccco3)c3ccccc3n2)c1	.	.	.	19	.
CC1CCCCN1C(=O)CSc1ccc(-c2ccc(F)cc2)nn1 (centres undefined)	.	.	.	26	.
O=c1cc(-c2ccccc2)c2ccccc2[nH]1	.	.	.	19	.
CCOc1ccc(N=C2NC(=O)S/C2=C\c2ccc(Cl)cc2)cc1	.	.	26	33	51
CCOc1cc(CNCCO)cc(Br)c1OCc1ccccc1Cl	.	.	.	.	/
c1ccc(-n2cnc3cc(NCc4cccs4)ccc32)cc1	.	.	.	23	.
CCOc1ccc2nc(SCC(=O)N3CCCCCC3)c(C#N)cc2c1	.	.	.	25	.
Nc1nc(-c2ccco2)c(-c2ccco2)s1	.	.	.	.	/
O=C(COC(=O)C1CC2C=CC1C2)NCc1ccco1 (centres undefined)	.	.	.	30	.

Screening data as filed in PubChem BioAssay.
